Data on 6 molecules can be found in ChEMBL document CHEMBL1134589, “Antimalarial simplified 3-aryltrioxanes: synthesis and preclinical efficacy/toxicity testing in rodents” (2001).

One may read the ED50 as the midpoint of the dose-response relation. Lower therefore signals an effect at a small dose.

Experiment [1] concerns Mus musculus. As to the kind of experiment: Antimalarial efficacy against Plasmodium berghei in mice (Mus musculus) when administered intravenously each day for 4 days to five mice (Mus musculus) per dose regimen. It counts as functional. The following applies: iv, 96 h. The procedure, abridged:
(§1)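 P. berghei-infected mice; four doses (1, 3, 10 and 30 mg/kg) given once daily for four days, five mice per dose regimen, by sc or iv route as per line. ED50 and ED90 derived from the dose–response, reported in mg/kg and µmol/kg.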

Experiment [2] relates to Mus musculus. Description: Antimalarial efficacy against Plasmodium berghei in mice (Mus musculus) when administered subcutaneously each day for 4 days to five mice (Mus musculus) per dose regimen. It counts as functional. The following applies: sc, 96 h. The method, boiled down:
as §1

SMILES strings stand for the structures.

As for `CO[C@@H]1O[C@@]2(c3ccc(C(=O)O)cc3)CC[C@H]3CCCC[C@]31OO2`, in the experiment on Mus musculus [1], the 50% effective dose (ED50) is 19.5 mg/kg and the ED90 stood at 55 mg/kg. In the experiment on Mus musculus [2], this molecule displayed an ED50 of 22.5 mg/kg and an ED90 of 112 mg/kg.

In the experiment on Mus musculus [1], `CO[C@H]1O[C@@]2(c3ccc(C(=O)O)cc3)CC[C@H]3CCCC[C@]31OO2` gave an ED50 of 16.5 mg/kg and an ED90 of 48 mg/kg. Further, in the experiment with Mus musculus [2], the ED50 was 10.5 mg/kg and the ED90 worked out at 19.5 mg/kg.

In the experiment with Mus musculus [1], `CO[C@@H]1O[C@@]2(c3ccc(F)cc3)CC[C@H]3CCCC[C@]31OO2` yielded an ED50 of 4 mg/kg and an ED90 of 8 mg/kg. Further, in the experiment with Mus musculus [2], the ED50 is 4.7 mg/kg and the ED90 was found to be 8.3 mg/kg.

Regarding `C[C@@H]1[C@H](OCc2ccc(C(=O)O)cc2)O[C@@H]2O[C@@]3(C)CC[C@@H]4[C@@H](C)CC[C@@H]1[C@]24OO3` [ARTELINIC ACID], in the experiment on Mus musculus [1], the 50% effect level (ED50) was put at a dose of 4.3 mg/kg and the ED90 was determined as 15.5 mg/kg. In the experiment with Mus musculus [2], the 50% effective dose (ED50) came to 6.6 mg/kg and the ED90 came to 14 mg/kg.

`CCO[C@H]1O[C@@H]2O[C@@]3(C)CC[C@H]4[C@H](C)CC[C@@H]([C@H]1C)[C@@]24OO3` [ARTEMOTIL] registered a 50% effective dose (ED50) in the experiment on Mus musculus [1] of 0.46 mg/kg. In the experiment on Mus musculus [2], this molecule registered a 50% effective dose (ED50) of 0.9 mg/kg and an ED90 of 1.4 mg/kg.

On to `CCN(CC)CCCC(C)Nc1ccnc2cc(Cl)ccc12` (stereo unspecified) [CHLOROQUINE], for which the ED50 in the experiment on Mus musculus [1] came to 5 mg/kg; in the experiment with Mus musculus [2] it was 1 mg/kg.
